From PubChem BioAssay
Shown are actives, neighbours in structure and some others; about 3.5% of the full set was active somewhere.
MrgX1 PAM – human MrgX1 positive allosteric modulation, primary screen | AID 588675 | B-score at 10 µM | MrgX1-HEK293, Fluo-4 calcium flux, FDSS; active compounds read high | 0.63% of 310,000 active | Q96LB2;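 active means plate-corrected calcium response at least 3 library SD above typical, normal starting fluorescence, not activating the receptor alone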;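 further: compound read alongside a low EC10 to EC30 dose of BAM8-22 agonist; peak minus trough fluorescence over baseline measured at the second addition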
Target sequence (Q96LB2 whole entry, looked up): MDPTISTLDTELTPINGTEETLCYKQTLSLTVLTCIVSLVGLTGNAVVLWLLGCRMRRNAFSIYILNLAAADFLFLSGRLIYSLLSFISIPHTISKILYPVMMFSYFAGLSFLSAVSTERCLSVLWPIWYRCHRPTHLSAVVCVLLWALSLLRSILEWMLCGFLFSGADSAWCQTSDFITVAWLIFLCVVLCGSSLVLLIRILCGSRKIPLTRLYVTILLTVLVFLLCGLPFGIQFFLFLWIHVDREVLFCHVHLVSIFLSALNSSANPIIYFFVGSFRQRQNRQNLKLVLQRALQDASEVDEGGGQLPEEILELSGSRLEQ
MrgX1 agonist – human MrgX1 receptor agonism, primary screen; Q96LB2; MrgX1-HEK293 cells, Fluo-4 calcium fluorescence, agonist mode; active compounds read high; B-score at 10 µM; 0.44% of 310,000 active; AID 588627;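 active means calcium response B-score plate-corrected fluorescence ratio at least 3 library SD, with starting fluorescence B-score inside 5 SD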
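System: HEK293 cells stably expressing human MrgX1 receptor; Dosing: test compound in the initial addition of three; Schedule: overnight plating, then 30 min 37 °C plus 30 min room-temperature dye loading; Detection: kinetic calcium dye fluorescence, Fluo-4 NW; Controls: per-plate positive and negative controls for Z′ factor.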
RGS4 pot – RGS4 potentiation or activation | HEK293 M3R/inducible RGS4, carbachol calcium flux Fluo4; active compounds read low | B-score at 10 µM | 0.92% of 310,000 active;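 active means B-score of the integrated calcium signal more than 4 SD below the library mean, with starting fluorescence not abnormally high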;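 further: negative B-score means reduced calcium response which marks RGS4 activation or potentiation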
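Also added: carbachol at ECmax as muscarinic agonist stimulus; Assay system: HEK293 cells with stable M3R and inducible RGS4; Timing: overnight RGS4 induction, 30 min dye load 37 °C, 20 min compound RT; Measured by: Fluo4-AM (2 µM) calcium-flux fluorescence, kinetic read.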
RGS4 inh – inhibitors of human RGS4; P49798; HEK293 M3R/RGS4 inducible, Fluo-4 calcium flux; active compounds read high; triggered by carbachol at its EC20; B-score at 10 µM; 0.45% of 310,000 active; AID 463165;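 active means B-score, a plate-corrected calcium signal, over three deviations above library mean, with baseline fluorescence within five deviations of library mean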;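 further: RGS4 expression induced by doxycycline in cells with stable M3 receptor; B-score is computed from the integrated fluorescence ratio over baseline after carbachol; higher B-score means a larger calcium signal and so more RGS4 inhibition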
Target sequence (P49798 whole entry, looked up): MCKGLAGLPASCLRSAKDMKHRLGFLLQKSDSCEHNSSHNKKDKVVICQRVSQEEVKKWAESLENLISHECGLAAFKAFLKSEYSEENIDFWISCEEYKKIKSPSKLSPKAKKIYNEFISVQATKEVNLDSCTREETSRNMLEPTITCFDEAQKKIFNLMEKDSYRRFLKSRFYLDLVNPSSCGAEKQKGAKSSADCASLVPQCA
MrgX1 antag – antagonists of human MrgX1 receptor. Q96LB2. MRGX1-HEK293 calcium flux, Fluo-4, BAM8-22 antagonism; active compounds read low. B-score at 10 µM. 1.3% of 310,000 active. AID 588676;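 active means calcium-response B-score plate-corrected more than 3 library SD below zero, starting fluorescence within 5 deviations, no agonist response on first addition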;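 further: peak minus trough fluorescence over baseline after final BAM8-22 challenge near maximal dose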
MrgX1 antag conf – human MrgX1 receptor antagonism, re-confirmation screen. shares compounds with MrgX1 antag. MrgX1-HEK293, BAM8-22 calcium flux, Fluo-4; active compounds read low. remaining BAM8-22 calcium response % of control (active compounds read low), % at 10 µM. 19% of 2,300 active;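 active means remaining agonist calcium response no higher than 100% minus 3 SD of agonist-only control wells, with starting fluorescence near control levels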;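 further: agonist BAM8-22 given at a near maximal EC90 to ECmax level; peak minus minimum fluorescence divided by baseline after agonist addition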
HEK293 Ca flux – activity in parental HEK293 cells lacking MrgX1; AID 624111; 2% of 4,000 active; shares compounds with MrgX1 antag; Fluo-4 calcium fluorescence, FDSS; fluorescence ratio F(max-min)/F0 at 10 µM;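 active means duplicate-averaged calcium fluorescence ratio at least three times the standard deviation of buffer wells, a nonspecific response in parental cells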
HEK293 Ca counter – MrgX1 allosteric activator counter-screen hit in parental HEK293 cells | shares compounds with MrgX1 antag | parental HEK293 calcium flux, Fluo-4 fluorescence ratio; active compounds read high | fluorescence ratio F(max-min)/F0 at 10 µM | 0.4% of 4,000 active | AID 624114;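 active means calcium fluorescence ratio, averaged over duplicates, at least 3 SD of the buffer-well ratio, meaning a nonspecific response in receptor-free cells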;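 further: untransfected parental HEK293 lacking MrgX1 used as counterscreen for MrgX1 allosteric activators; fluorescence change taken during the second addition on a kinetic imager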
HEK293 Ca cntr2 – MrgX1 activator counter-screen hit in parental HEK293 cells. shares compounds with MrgX1 antag. Fluo-4 calcium fluorescence (FDSS); active compounds read high. AID 624115. fluorescence ratio F(max-min)/F0 at 10 µM. 8.7% of 4,000 active;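 active means calcium fluorescence ratio at least three times the spread of buffer wells, meaning a non-specific response in parental cells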
Numbers without * were called inactive; i = inactive; nt = no result given.

SMILES	MrgX1 PAM	MrgX1 agonist	RGS4 pot	RGS4 inh	MrgX1 antag	MrgX1 antag conf	HEK293 Ca flux	HEK293 Ca counter	HEK293 Ca cntr2
COc1cccc([C@@H]2CC=C(C(=O)O)[C@H](c3ccc(Cl)cc3)N2S(=O)(=O)c2ccc(C)cc2)c1	i	i	nt	nt	i	nt	nt	nt	nt
CC(=O)c1cc2c(cc1NC(=O)CSc1nc3ccccc3[nH]1)OCO2	i	i	i	i	-6.6*	75%*	i	i	i
COc1ccc(CCNC(=O)c2ccc(OC)c(OC)c2)cc1OC	i	i	i	i	-6.8*	i	i	i	i
CCOC(=O)C1=C(COC(=O)C2CC(=O)N(c3ccc(C)cc3)C2)NC(=O)NC1C (stereo not drawn)	i	i	i	i	-5.8*	i	i	i	i
O=C(NCc1cccs1)c1ccccc1F	i	i	i	i	-6.2*	i	i	i	i
COC(=O)c1cccc(C(=O)N2CCC(CO)(CCc3ccccc3)CC2)c1	i	i	i	i	i	nt	nt	nt	nt
COc1cc([N+](=O)[O-])ccc1NC(=O)NCC1CCN(Cc2ccc(Cl)cc2)CC1	i	i	i	i	i	nt	nt	nt	nt
CCC1(c2ccc(F)cc2)NC(=O)N(CC(=O)c2cc(C)n(C3CC3)c2C)C1=O (stereo not drawn)	i	i	i	i	-6.3*	i	i	i	51*
c1ccn2c(Cc3nnc4ccccn34)nnc2c1	i	i	i	i	-5.5*	i	i	i	i
O=C(NCCc1ccccc1)Nc1cccc(Cl)c1	i	i	i	i	-7*	i	i	i	i
Cc1cccc(CN2CCc3c([nH]c4ccccc34)C2C(C)(C)C)n1 (stereo not drawn)	i	i	i	i	i	nt	nt	nt	nt
N#CC1=C(N)OC2=C(C(=O)CCC2)C12CCC1(CC2)OCCO1	i	i	i	i	i	nt	nt	nt	nt
O=C(O)c1ccccc1CSc1ncn[nH]1	i	i	i	i	-8.3*	i	i	i	i
Nc1ncnc2nc(SCC(=O)N3CCN(c4ccccc4)CC3)[nH]c12	i	i	i	i	-4.7*	i	i	i	i
O=C(c1cc(COc2cccc3cnccc23)on1)N1CCC(c2ccccc2Cl)C1 (stereo not drawn)	i	i	i	i	-4.6*	i	i	i	i
CNCCCOc1ccc(C(C)(C)c2ccccc2)cc1	nt	nt	i	i	nt	nt	nt	nt	nt
COc1ccccc1/C=C/C=c1\sc2nc(=O)c(Cc3ccccc3)nn2c1=O	i	i	i	i	i	nt	nt	nt	nt
COc1ccc(OC(C)c2ccc(C#N)c(=O)[nH]2)cc1 (stereo not drawn)	i	i	i	i	i	nt	nt	nt	nt
CCN(CC(=O)NC(C)(C)C)C(=O)CCl	i	i	i	i	i	nt	nt	nt	nt
CC(=O)COc1ncnc2c(Cl)cc(Cl)cc12	i	i	i	i	-4.9*	i	i	i	i
Cc1ccc(Nc2nnc(SCc3cc(=O)n4ccsc4n3)s2)c(C)c1	i	i	i	i	-7*	i	i	i	i
CC(C)N1CC23C=CC(O2)C(C(=O)OCc2ccccc2)C3C1=O (stereo not drawn)	i	i	i	i	-5*	i	i	i	i
O=C(CN1C2CCC1CC(NC(=O)NC1CCCCC1)C2)NC1CC1 (stereo not drawn)	i	i	i	i	-5.5*	i	i	i	i
COc1ccccc1NC(=O)N1CCC(NC(=O)C2CCCCC2)CC1	i	i	i	i	-8.2*	i	i	i	i
